Where two headings read alike, the source gives them in different places. Marks after values point to notes of the source that are not given here.
Columns and labels:
[1] = test system: SGLT2; conditions: cited from earlier work
[2] = test system: Japanese patients with type 2 diabetes mellitus; assay: Safety: adverse events after a single 5-mg dose; type: in vivo, human
Summary of the method: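 Adverse events were recorded by type and incidence from monitoring of clinical laboratory tests, body weight, vital signs and electrocardiograms. Monitoring covered a 6-day hospital stay with a single oral dose on day 3, plus a follow-up visit 3–5 days after discharge.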

[3] = test system: Japanese patients with type 2 diabetes mellitus; assay: 24-hour urinary glucose excretion; type: in vivo, human; conditions: single 5-mg oral dose, mean ± SD
Summary of the method: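 Patients were hospitalized for 6 days and 5 nights on a stable diet, with no other antidiabetic drugs. A single oral dose of the test compound was given before breakfast on day 3. Glucose was measured by autoanalyzer in 24-h pooled urine collected before and after dosing.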

[4] = test system: Japanese patients with type 2 diabetes mellitus; assay: Plasma glucose; type: in vivo, human; conditions: for FPG change from baseline / FPG postdose: single 5-mg oral dose, mean ± SD; for changes in plasma glucose AUC0-4 from baseline: single 5-mg dose
Summary of the method: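 Hospitalized patients received a single oral dose before breakfast on day 3. Plasma glucose was sampled predose and at 0.5, 1, 2, 4, 6, 8, 12 and 24 h and measured by autoanalyzer. AUC was calculated by the linear trapezoidal rule, with change from the day before dosing estimated per patient. Change in AUC0-4 was analyzed by 1-sample t test.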

[5] = type: in vivo, human
Summary of the method: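 Samples were assayed by validated HPLC-MS/MS (solid-phase extraction, deuterated internal standard, negative-ion MRM; LLOQ 0.05 ng/mL). Parameters came from noncompartmental analysis. Group effects were assessed by ANOVA as geometric mean ratios to the normal-function group with 90% CIs.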

[6] = Urinary excretion of luseogliflozin and metabolites up to 72 hours; type: in vivo, human; conditions: single 5-mg dose of luseogliflozin
Summary of the method: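 24-h urine was collected before dosing and over 0–24, 24–48 and 48–72 h after a single oral dose. Parent compound and metabolites were quantified by validated LC-MS/MS after solid-phase extraction with deuterated internal standards (parent LLOQ 0.1 ng/mL). Excretion rates were estimated from the urine concentrations.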

## CCOc1ccc(Cc2cc([C@@H]3S[C@H](CO)[C@@H](O)[C@H](O)[C@H]3O)c(OC)cc2C)cc1 [luseogliflozin, (1S)‐1,5‐anhydro‐1‐[5‐(4‐ethoxybenzyl)‐2‐methoxy‐4‐methylphenyl]‐1‐thio‐D‐glucitol]
[1]; SGLT2 versus SGLT1
  selectivity for SGLT2 over SGLT1: 1770 fold
[1]; read-out: half-maximal inhibitory concentration (IC50) for SGLT2
  IC50: 2.26 nM
[2]; 57 patients
  AEs judged as moderate: increased blood glucose, patients: 2
  AEs judged as moderate: syncope, patients: 1
[2]; 57 patients, all of mild to moderate severity
  number of AEs in the total study population: 12
[2]; G1 (n = 11)
  Adverse event: Rash (Skin and subcutaneous tissue disorders): 1
  All adverse events: number of patients: 1
[2]; G2 (n = 17)
  Adverse event: Blood glucose increased (Investigations): 1
  Adverse event: Bundle branch block, right (Cardiac disorders): 1
  All adverse events: number of patients: 2
[2]; G3a (n = 10)
  All adverse events: number of events: 2
  All adverse events: number of patients: 2
[2]; G3b (n = 13)
  Adverse event: Blood glucose increased (Investigations): 1
  Adverse event: Dizziness (Nervous system disorders): 1
  Adverse event: Syncope (Nervous system disorders): 1
  All adverse events: number of patients: 3
[2]; G4 (n = 6)
  All adverse events: number of patients: 0
[2]; any group
  deaths or serious AEs: no deaths or serious AEs were observed
[2]; both judged to be mild
  AEs judged to be related to luseogliflozin administration: rash in the G1 group and dizziness in the G3b group
[2]; during the study, data not shown
  changes in laboratory parameters or vital signs: no clinically relevant changes
[2]; of the 57 patients
  number of patients with AEs in the total study population: 8
[3]; G1, eGFR ≥90, n = 11
  UGE0-24 change from baseline: 88.3 ± 36.9 g/day
  UGE0-24 postdose: 111 ± 36.0 g/day
[3]; G2, eGFR 60–89, n = 17
  UGE0-24 change from baseline: 69.7 ± 19.1 g/day
  UGE0-24 postdose: 82.6 ± 23.8 g/day
[3]; G3a, eGFR 45–59, n = 9
  UGE0-24 change from baseline: 57.3 ± 14.9 g/day
  UGE0-24 postdose: 64.4 ± 24.4 ^b g/day
[3]; G3a, eGFR 45–59, n = 9, listed as Luseogliflozin
  UGE0-24 change from baseline: 57.3 ± 14.9 ^b g/day
[3]; G3b, eGFR 30–44, n = 12
  UGE0-24 change from baseline: 35.3 ± 10.8 g/day
  UGE0-24 postdose: 39.4 ± 12.9 ^c g/day
[3]; G3b, eGFR 30–44, n = 12, listed as Luseogliflozin
  UGE0-24 change from baseline: 35.3 ± 10.8 ^c g/day
[3]; G4, eGFR <30, n = 6
  UGE0-24 change from baseline: 21.8 ± 7.10 g/day
  UGE0-24 postdose: 23.7 ± 8.83 g/day
[4]; G1, eGFR ≥90, n = 11
  FPG change from baseline: -27.4 ± 23.5 mg/dL
  FPG postdose: 139.7 ± 25.2 mg/dL
[4]; G1, P < .05
  changes in plasma glucose AUC0-4 from baseline: −135 mg⋅h/dL
[4]; G2, eGFR 60–89, n = 17
  FPG change from baseline: -15.1 ± 13.6 mg/dL
  FPG postdose: 136.4 ± 37.0 mg/dL
[4]; G2, P < .05
  changes in plasma glucose AUC0-4 from baseline: −104 mg⋅h/dL
[4]; G3a, eGFR 45–59, n = 9
  FPG change from baseline: −11.3 ± 13.5 ^b mg/dL
  FPG postdose: 140.1 ± 26.6 ^b mg/dL
[4]; G3a, P < .05
  changes in plasma glucose AUC0-4 from baseline: −108 mg⋅h/dL
[4]; G3b, eGFR 30–44, n = 12
  FPG change from baseline: −4.8 ± 11.8 ^c mg/dL
  FPG postdose: 135.7 ± 24.3 ^c mg/dL
[4]; G3b
  changes in plasma glucose AUC0-4 from baseline: −30.2 mg⋅h/dL
[4]; G4, eGFR <30, n = 6
  FPG change from baseline: 2.2 ± 7.9 mg/dL
  FPG postdose: 125.8 ± 21.1 mg/dL
[4]; G4
  changes in plasma glucose AUC0-4 from baseline: −32.6 mg⋅h/dL
[4]; between G1 and G2
  difference in plasma glucose AUC0-4 from G1 (90%CI): 32.3 (−22.8–87.5)
[4]; between G1 and G3a
  difference in plasma glucose AUC0-4 from G1 (90%CI): 26.7 (−38.6 to 91.9)
[4]; between G1 and G3b
  difference in plasma glucose AUC0-4 from G1 (90%CI): 92.2 (21.9–163)
[4]; between G1 and G4
  difference in plasma glucose AUC0-4 from G1 (90%CI): 72.6 (−1.29 to 146)
[5]; G2 versus G1
  ratio of the geometric mean (90%CI) of Cmax to the Cmax of G1: 0.922 (0.756–1.13)
  ratio of the geometric mean of AUCinf (90%CI) to that of G1: 1.05 (0.900–1.21)
[5]; G3a versus G1
  ratio of the geometric mean (90%CI) of Cmax to the Cmax of G1: 0.939 (0.720–1.22)
  ratio of the geometric mean of AUCinf (90%CI) to that of G1: 1.05 (0.842–1.32)
[5]; G3b versus G1
  ratio of the geometric mean (90%CI) of Cmax to the Cmax of G1: 0.781 (0.607–1.01)
  ratio of the geometric mean of AUCinf (90%CI) to that of G1: 1.04 (0.879–1.23)
[5]; G4, single 5-mg dose of luseogliflozin
  plasma concentration 72 hours after administration as fraction of the Cmax: approximately one‐fiftieth
[5]; G4 versus G1
  ratio of the geometric mean (90%CI) of Cmax to the Cmax of G1: 0.724 (0.525–0.999)
  ratio of the geometric mean of AUCinf (90%CI) to that of G1: 1.21 (0.947–1.53)
[5]; human, plasma, oral, 5 mg
  concentration at 72 h: 1.28 to 3.15 ng/mL
[6]; G1
  excreted in urine up to 72 hours after administration: 4.68%
[6]; G2
  excreted in urine up to 72 hours after administration: 4.15%
[6]; G3a
  excreted in urine up to 72 hours after administration: 3.25%
[6]; G3b
  excreted in urine up to 72 hours after administration: 2.90%
[6]; G4
  excreted in urine up to 72 hours after administration: 2.15%

Source: article PMC6220780 (Clinical Pharmacology in Drug Development, 2018)
